Results: ChEMBL document CHEMBL2169835, “Flavonoid dimers as novel, potent antileishmanial agents” (J Med Chem, 2012)

Columns and labels:
[1] = Therapeutic index, ratio of IC50 for mouse Peritoneal macrophages to IC50 for SSG-resistant Leishmania donovani 39 amastigote infected in mouse peritoneal macrophages; conditions: read-out: Ratio IC50
[2] = Cytotoxicity against mouse Peritoneal macrophages cells after 72 hrs by MTS assay; assay type: cell-based; conditions: Peritoneal macrophage cell
How it was run: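 Primary mouse peritoneal elicited macrophages were seeded at 2 × 10^4 cells per well in DMEM with 10% heat-inactivated FBS. They were exposed to graded doses for 72 h at 37 °C in 5% CO2. Survival was read by MTS/PMS tetrazolium reduction (OD 490 nm) relative to untreated control. The IC50 was the concentration halving OD. Results are mean ± SEM of 1–4 independent experiments.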

[3] = test system: Leishmania donovani; experiment: Antimicrobial activity against SSG-resistant Leishmania donovani 39 amastigote infected in mouse peritoneal macrophages assessed as inhibition of parasite growth after 72 hrs by Giemsa staining method; assay type: functional, organism-based; conditions: Leishmania donovani, 39, 72 h
How it was run: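 Mouse peritoneal elicited macrophages were seeded on coverslips at 1 × 10^5 cells per well in DMEM with 10% heat-inactivated FBS and left to attach overnight. They were infected overnight with late-log Ld39 promastigotes (parasite:macrophage 20:1) at 37 °C, 5% CO2, then washed. Compounds were applied for 72 h at 37 °C. Giemsa-stained amastigotes per 100 macrophages gave IC50; N = 1−3.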

[4] = test system: Leishmania donovani; experiment: Antimicrobial activity against SSG-resistant Leishmania donovani 39 promastigote assessed as inhibition of parasite growth after 72 hrs by MTS assay; assay type: functional, organism-based; conditions: Leishmania donovani, 39, 72 h
How it was run: (§1)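 Promastigotes were grown in Schneider's medium pH 6.9 with 10% heat-inactivated FBS at 27 °C, seeded at 1 × 10^5 per well, and exposed to serial concentrations for 72 h at 27 °C. Compounds were in DMSO (≤1% final) or water. MTS:PMS (20:1) was added for 4 h, then OD490 was read. Survival was % of untreated control; IC50 = concentration halving OD; N = 1−4.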

[5] = test system: Leishmania donovani; experiment: Antimicrobial activity against wild-type Leishmania donovani AG83 promastigote assessed as inhibition of parasite growth after 72 hrs by MTS assay; assay type: functional, organism-based; conditions: AG83, 72 h
How it was run: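 Promastigotes were grown in Schneider's medium pH 6.9 with 10% heat-inactivated FBS at 27 °C, seeded at 1 × 10^5 per well, and exposed to serial concentrations for 72 h at 27 °C. Compounds were in DMSO (≤1% final) or water. MTS:PMS (20:1) was added for 4 h, then OD490 was read.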

[6] = Therapeutic index, ratio of IC50 for rat L6 cells to IC50 for Leishmania donovani; assay type: cell-based; conditions: L6 cells (cytotoxicity) versus Leishmania donovani, read-out: Ratio IC50
[7] = test system: L6; experiment: Cytotoxicity against rat L6 cells; assay type: cell-based
[8] = test system: Leishmania donovani; experiment: Antimicrobial activity against axenically grown Leishmania donovani amastigotes; assay type: functional, organism-based
[9] = test system: Leishmania donovani; experiment: Selectivity ratio of IC50 for Leishmania donovani promastigote to IC50 for SSG-resistant Leishmania donovani 39 amastigote infected in mouse peritoneal macrophages; assay type: functional
[10] = Therapeutic index, ratio of IC50 for mouse Peritoneal macrophages to IC50 for SSG-resistant Leishmania donovani 39 promastigote; conditions: read-out: Ratio IC50
How it was run: (§2)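 Index is PEM cytotoxicity IC50 over promastigote IC50. For PEM, cells were seeded at 2 × 10^4 per well in supplemented DMEM, given graded doses for 72 h at 37 °C, 5% CO2, and read by MTS survival.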

[11] = Therapeutic index, ratio of IC50 for mouse Peritoneal macrophages to IC50 for pentamidine-resistant Leishmania donovani AG83PentR50 promastigote; conditions: read-out: Ratio IC50; how it was run: as §2
[12] = Therapeutic index, ratio of IC50 for mouse PEM cells to IC50 for wild-type Leishmania donovani AG83 promastigote; assay type: cell-based; conditions: read-out: Ratio IC50; how it was run: as §2
[13] = test system: RAW264.7; experiment: Cytotoxicity against mouse RAW264.7 cells after 72 hrs by MTS assay; assay type: cell-based; conditions: RAW264.7, 72 h
How it was run: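 RAW 264.7 murine macrophage line was plated at 1 × 10^4 cells per well in supplemented DMEM. Cells received a graded compound series for 72 h at 37 °C, 5% CO2, with a maximum of 1% DMSO. Viability was measured by MTS with PMS coupling at OD 490 nm, as percent of untreated control. The IC50 was the concentration reducing OD by half, given as mean ± SEM, N = 1–4.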

[14] = test system: Leishmania donovani; experiment: Antimicrobial activity against pentamidine-resistant Leishmania donovani AG83PentR50 promastigote assessed as inhibition of parasite growth after 72 hrs by MTS assay; assay type: functional, organism-based; conditions: AG83PentR50, 72 h; how it was run: as §1

| Compound | selectivity ratio [1] | IC50 [2] [µM] | IC50 [3] [µM] | IC50 [4] [µM] | IC50 [5] [nM] | IC50 [13] [µM] | also measured |
| --- | --- | --- | --- | --- | --- | --- | --- |
| O=c1cc(-c2cccc(OCCOCCN(CCOCCOc3cccc(-c4cc(=O)c5ccccc5o4)c3)Cc3ccncc3)c2)oc2ccccc12 | > 21.7 | > 50 | 2.3 | 0.44 | 190 | – | – |
| O=c1cc(-c2ccc(OCCOCCN(CCOCCOc3ccc(-c4cc(=O)c5ccccc5o4)cc3)Cc3ccncn3)cc2)oc2ccccc12 | > 23.6 | > 33 | 1.4 | 0.58 | 440 | – | – |
| O=c1cc(-c2ccc(OCCOCCN(CCOCCOc3ccc(-c4cc(=O)c5ccccc5o4)cc3)Cc3ccnc(Br)c3)cc2)oc2ccccc12 | > 10 | > 100 | > 10 | > 50 | 1800 | – | – |
| N#Cc1cc(CN(CCOCCOc2ccc(-c3cc(=O)c4ccccc4o3)cc2)CCOCCOc2ccc(-c3cc(=O)c4ccccc4o3)cc2)ccn1 | > 12.1 | > 92 | 7.6 | > 50 | 1100 | – | – |
| O=c1c(OCCOCCN(CCOCCOc2c(-c3ccccc3)oc3ccccc3c2=O)Cc2ccncc2)c(-c2ccccc2)oc2ccccc12 | > 10.6 | > 33 | 3.1 | 3.1 | 2500 | – | – |
| COc1ccc(-c2cc(=O)c3c(O)cc(O)c(-c4cc(-c5cc(=O)c6c(O)cc(O)cc6o5)ccc4OC)c3o2)cc1 [ISOGINKGETIN] | – | – | – | – | – | – | selectivity ratio [6]: 5.8; IC50 [7]: 11 µM; IC50 [8]: 1900 nM |
| COc1c(-c2ccc(OCCOCCN(CCOCCOc3ccc(-c4oc5ccccc5c(=O)c4OC)cc3)Cc3ccncc3)cc2)oc2ccccc2c1=O | > 9.6 | > 50 | 5.2 | 0.98 | 980 | – | – |
| sodium stibogluconate | – | – | – | – | – | – | Ratio IC50 [9]: 11 |
| COc1ccc(-c2cc(=O)c3c(O)cc(O)c(-c4cc(-c5cc(=O)c6c(O)cc(OC)cc6o5)ccc4OC)c3o2)cc1 [SCIADOPITISIN] | – | – | – | – | – | – | IC50 [8]: 8200 nM |
| O=c1cc(-c2ccccc2OCCOCCN(CCOCCOc2ccccc2-c2cc(=O)c3ccccc3o2)Cc2ccncc2)oc2ccccc12 | > 1.6 | > 11 | 7 | 4 | 2300 | – | – |
| COc1ccc(-c2cc(=O)c3c(O)cc(O)cc3o2)cc1-c1c(O)cc(O)c2c(=O)cc(-c3ccc(O)cc3)oc12 [BILOBETIN] | – | – | – | – | – | – | IC50 [8]: 2700 nM |
| O=c1cc(-c2ccc(OCCOCCN(CCOCCOc3ccc(-c4cc(=O)c5cc(F)ccc5o4)cc3)Cc3ccncc3)cc2)oc2ccc(F)cc12 | > 32.3 | > 100 | 3.1 | 0.36 | 310 | – | – |
| C[C@@H]1[C@H](O)[C@@H](C)/C=C/C=C/C=C/C=C/C=C/C=C/C=C/[C@H](O[C@@H]2O[C@H](C)[C@@H](O)[C@H](N)[C@@H]2O)C[C@@H]2O[C@](O)(C[C@@H](O)C[C@@H](O)[C@H](O)CC[C@@H](O)C[C@@H](O)CC(=O)O[C@H]1C)C[C@H](O)[C@H]2C(=O)O [AMPHOTERICIN B] | 119 | 7.4 | 0.062 | 0.095 | 90 | 12 | selectivity ratio [10]: 77.9; selectivity ratio [11]: 145; selectivity ratio [12]: 82.2; IC50 [14]: 0.051 µM |
| O=c1cc(-c2ccc(OCCOCCN(CCOCCOc3ccc(-c4cc(=O)c5ccccc5o4)cc3)Cc3ccncc3Br)cc2)oc2ccccc12 | > 13.1 | > 100 | > 7.6 | > 50 | 650 | – | – |
| COc1cc(-c2cc(=O)c3ccccc3o2)ccc1OCCOCCN(CCOCCOc1ccc(-c2cc(=O)c3ccccc3o2)cc1OC)Cc1ccncc1 | – | 2.7 | – | 0.69 | 630 | – | – |
| O=c1c(O)c(-c2ccc(O)c(O)c2)oc2cc(O)cc(O)c12 [QUERCETIN] | > 16.7 | > 100 | 6 | > 100 | 103000 | 95.6 | Ratio IC50 [9]: 17; selectivity ratio [10]: > 1; selectivity ratio [11]: > 1.4; selectivity ratio [12]: > 1; IC50 [14]: 69.6 µM |
| O=c1cc(-c2ccc(Oc3c(O)cc(O)c4c(=O)cc(-c5ccc(O)cc5)oc34)cc2)oc2cc(O)cc(O)c12 [LANAROFLAVONE] | – | – | – | – | – | – | IC50 [8]: 7200 nM |
| CCCCCCCCCCCCCCCCOP(=O)([O-])OCC[N+](C)(C)C [MILTEFOSINE] | – | 75.3 | 16 | 17.3 | – | 20 | IC50 [14]: 9.3 µM |
| O=c1cc(-c2ccc(OCCN(CCOc3ccc(-c4cc(=O)c5ccccc5o4)cc3)Cc3ccncc3)cc2)oc2ccccc12 | > 10 | > 58 | 5.8 | > 50 | 1400 | – | – |
| COc1cc(O)c2c(=O)cc(-c3ccc(OC)c(-c4c(O)cc(O)c5c(=O)cc(-c6ccc(O)cc6)oc45)c3)oc2c1 [GINKGETIN] | – | – | – | – | – | – | IC50 [8]: 2800 nM |
| O=c1cc(-c2ccc(O)c(O)c2)oc2cc(O)cc(O)c12 [LUTEOLIN] | 10.1 | 77.7 | 7.7 | 89 | 114000 | 43.2 | Ratio IC50 [9]: 12; selectivity ratio [10]: 0.9; selectivity ratio [11]: 0.9; selectivity ratio [12]: 0.7; IC50 [14]: 90.9 µM |
| O=c1cc(-c2ccc(OCCOCCN(CCOCCOc3ccc(-c4cc(=O)c5ccccc5o4)cc3)Cc3ccccn3)cc2)oc2ccccc12 | > 8 | > 33 | 4.1 | 4.2 | 5000 | 53 | – |
| O=c1cc(-c2ccc(OCCOCCOCCOCCOCCOCCOCCOCCOCCOCCOCCOCCOCCOc3ccc(-c4cc(=O)c5ccccc5o4)cc3)cc2)oc2ccccc12 | – | – | – | 8.2 | 9200 | 8.4 | IC50 [14]: 7.9 µM |
| NC[C@@H]1O[C@H](O[C@H]2[C@@H](O)[C@H](O[C@@H]3[C@@H](O)[C@H](N)C[C@H](N)[C@H]3O[C@H]3O[C@H](CO)[C@@H](O)[C@H](O)[C@H]3N)O[C@@H]2CO)[C@H](N)[C@@H](O)[C@@H]1O [PAROMOMYCIN] | > 2.4 | > 100 | 41 | 24.5 | 62600 | > 100 | selectivity ratio [10]: > 4.1; selectivity ratio [11]: > 1.2; selectivity ratio [12]: > 1.6; IC50 [14]: 85.5 µM |
| O=c1cc(-c2ccc(OCCOCCN(CCOCCOc3ccc(-c4cc(=O)c5ccccc5o4)cc3)Cc3cccnc3)cc2)oc2ccccc12 | 13.8 | 33.1 | 2.4 | 0.98 | 560 | – | – |
| CCc1ccc2oc(-c3ccc(OCCOCCOCCOCCOCCOCCOc4ccc(-c5cc(=O)c6cc(CC)ccc6o5)cc4)cc3)cc(=O)c2c1 | – | – | – | 2.5 | 3100 | 5.5 | IC50 [14]: 3.3 µM |
| CCc1ccc2oc(-c3ccc(OCCOCCOCCOCCOc4ccc(-c5cc(=O)c6cc(CC)ccc6o5)cc4)cc3)cc(=O)c2c1 | – | – | – | > 24 | > 24000 | > 100 | IC50 [14]: > 24 µM |
